SDO1 yeast rescue: growth rescue of sdo1-depleted yeast, primary screen, S. cerevisiae, bone marrow failure model; S. cerevisiae sdo1-depleted JHY4D growth rescue, OD600 30 h; hits give high values; pdr5 snq2 efflux-pump mutant strain; z-score at 10 µM; 140,000 compounds, 0.21% hits;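 active means z-score above 3 at both the 24 hr and the 30 hr optical density reads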;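 further: z-score against mean and SD of all compound wells on the same plate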
FLuc inhib CS: firefly luciferase enzyme inhibitors, primary screen, artefact control for luciferase-based inhibitor screens, biochemical, luminescence, ATPLite; 10 min; 200,000 compounds, 1.5% hits; AID 1006, 2008; Luciferin 4-monooxygenase (Photinus pyralis), P08659; inhibition, % at 10 µM;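 active means inhibition above about 50% when tested at 10 µM, limit read from the data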
Target sequence (P08659 whole entry, looked up): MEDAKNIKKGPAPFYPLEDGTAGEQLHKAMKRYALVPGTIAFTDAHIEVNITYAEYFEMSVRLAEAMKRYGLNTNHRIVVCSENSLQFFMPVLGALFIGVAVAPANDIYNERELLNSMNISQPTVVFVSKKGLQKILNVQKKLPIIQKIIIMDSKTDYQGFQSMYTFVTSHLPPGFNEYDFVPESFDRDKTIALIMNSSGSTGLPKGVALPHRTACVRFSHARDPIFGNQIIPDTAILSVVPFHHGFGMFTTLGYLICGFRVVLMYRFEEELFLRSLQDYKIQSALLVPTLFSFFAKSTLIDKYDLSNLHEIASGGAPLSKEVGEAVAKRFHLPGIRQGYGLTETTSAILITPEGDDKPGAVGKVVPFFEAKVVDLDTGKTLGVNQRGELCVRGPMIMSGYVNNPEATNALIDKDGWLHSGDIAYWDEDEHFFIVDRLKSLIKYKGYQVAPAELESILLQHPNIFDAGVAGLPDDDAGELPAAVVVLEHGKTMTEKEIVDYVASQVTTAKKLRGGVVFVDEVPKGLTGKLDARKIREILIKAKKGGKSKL
STAT1 activator: STAT1 signaling activators, primary screen, cell-based, HTS, luciferase reporter; NIH 3T3 STAT1-luciferase reporter, IFN-gamma, luminescence; 100% = IFN-gamma alone, no compound; activation (% of control), % at 5.5 µM; 200,000 compounds, 2.6% hits;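 active means activation above the screen-wide mean activation plus 3 SD, cut at about 130% in these data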;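 further: raw ratio to IFN-gamma control signal so 100% means no change and 0% no light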
APP 5'UTR act: activators of APP 5'UTR luciferase reporter, primary screen, SH-SY5Y cells. 190,000 compounds, 1% hits. SH-SY5Y APP 5'UTR luciferase reporter, luminescence; zero percent = DMSO vehicle wells. activation, % at 2 µM. AID 1276, 2008;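 active means activation above a set limit, based on mean plus 3 SD of controls, cut at about 140% in these data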
FLuc act counter: FLuc activators, initial screening, artefact control for FLuc-dependent activation tests, biochemical, ATPlite luminescence; Luciferin 4-monooxygenase (Photinus pyralis), P08659; ATPlite luciferase biochemical, 10 min; 0 = ATP-free wells, 1 = DMSO control; activation factor at 10 µM; 200,000 tested, under 10 active; AID 1027, 2008;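 active means luciferase activation factor, scaled between plate controls, of at least 2 with compound at 10 µM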
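assay system = Luciferase/luciferin detection reagent, cell-free biochemical luciferase assay | also added = ATP substrate | times = 10 min post-reagent at room temperature | measured by = luminescence from luciferase reaction | measure = luciferase activation, seen as luminescence increase over controls | benchmarks = low control with PBS replacing ATP, high control enzyme plus ATP without compound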
NF-kB neuron act: activators of NF-kB expression in neurons, primary screen, cell-based, HTS; human neuronal cells, NF-kB reporter expression; hits give high values; AID 1239, 2008; fold change at 12.5 µM; 190,000 compounds, 1.6% hits; in the data active means fold change above about 3.3
Starred values were filed as active, the others as inactive; / = not tested or not shown; [ ] = remark or other dose. Only some compounds are listed: those with a hit (about 4.3% of all), similar ones and a draw of the others.

SMILES	SDO1 yeast rescue	FLuc inhib CS	STAT1 activator	APP 5'UTR act	FLuc act counter	NF-kB neuron act
CCN(CC)c1ccc(NC(=S)NC(=O)c2ccco2)cc1	/	8.1	142.2*	96.8	0.9	1.63
Cc1ccc(C)c(NC(=O)c2ccccn2)c1	0.43	7.9	112.1	16.8	0.9	1.59
COc1ccccc1/C=N\Nc1cn[nH]c(=O)c1Cl	/	-1.6	88.6	10.8	1	9.09*
CC(C)CCNC(=O)CNC(=S)N(Cc1ccccc1)Cc1cccnc1	1.43	-10.6	83.7	/	1.1	1.09
COc1ccc2nc(Nc3nc4cc5c(cc4s3)OCO5)sc2c1	-0.65	2.4	107.7	-10.3	1	1.05
c1ccc(OCCSc2nnnn2C2CCCCC2)cc1	/	18.4	132.9*	142.5*	0.8	/
C/C(=N\NC(=O)c1ccccn1)C12CC3CC(CC(C3)C1)C2	-0.27	14.3	149.9*	86.4	0.9	1.78
CCN(CC)S(=O)(=O)c1cc(NC(=O)c2ccc(Br)s2)ccc1C	/	12.8	138.2*	34.0	0.9	1.17
Nc1ccc(N2CCN(c3ccc(Cl)c(Cl)c3)CC2)cc1	-2.16	-1.4	100.7	-31.8	1	3.41*
O=C(Nc1ccc(OC(F)F)c(Cl)c1)c1ccccn1	/	46.7	146.5*	138.9*	0.5	9.44*
COc1ccc(CNC(=O)C(C)OC(=O)c2cccn2C)cc1 (stereo unspecified)	0.42	-2.6	91.6	18.8	1	0.8
Cc1cc(C(=O)NC(C)Cc2ccccc2)cc(C)c1[N+](=O)[O-] (stereo unspecified)	/	-4.4	97.7	-1.0	1	1.22
Cc1ccc(NS(=O)(=O)c2ccc(C(=O)OCC(=O)NCC3CCCO3)cc2)cc1 (stereo unspecified)	/	-4.7	104.5	-8.9	1	1.09
O=C(NO)c1ccccc1O	0.48	-6.3	98.4	12.2	1.1	1.25
O=S1(=O)CC(O)C(NCCO)C1 (stereo unspecified)	/	-7.6	102.0	31.8	1.1	1.13
Cc1ccc(NC(=O)N/C=C/c2ccco2)cc1C	0.34	-5.0	102.9	13.1	1.1	1.28
COc1cccc(-c2noc(-c3cccs3)n2)c1	-0.55	50.2*	138.7*	114.5	0.5	8.43*
Nc1[nH]nc2ncc3cc4ccccc4nc3c12	/	2.2	138.8*	-5.7	1	0.42
CN(C)c1ccc(N=Nc2ccccc2C(=O)OCC(=O)N2CCCCCC2)cc1	-0.42	71.8*	93.4	18.1	0.3	0.77
NC(N)=NC1=NC(=O)/C(=C/c2ccccc2-n2cccn2)S1	/	-6.0	99.6	21.9	1.1	1.02
Cn1cccc1CNC(=O)Nc1ccc(Cl)c(Cl)c1	-0.5	-2.9	135.2*	/	1	1.07
c1ccn2cc(CSc3nnc4ccccn34)nc2c1	-0.69	-3.4	146.7*	94.4	1	2.27
Cc1sc(NC(=O)Nc2ccccc2)c(C(N)=O)c1C	/	37.5	139.1*	66.2	0.6	2.9
O=C1N=C(N2CCOCC2)S/C1=C1\C(=O)N(Cc2ccccc2)c2ccccc21	-1.68	21.2	101.5	380.0*	0.8	1.36
COC(=O)c1cc(NC(=O)/C=C/c2ccccc2)ccc1O	/	12.4	133.2*	55.9	0.9	2.02
SMILES	SDO1 yeast rescue	FLuc inhib CS	STAT1 activator	APP 5'UTR act	FLuc act counter	NF-kB neuron act
Cc1ccsc1C(=O)NNC(=O)C1CCCCC1C(=O)O (stereo unspecified)	0.6	-2.8	129.4*	96.7	1	1.38
O=[N+]([O-])c1ccccc1-c1cc(-c2ccccc2O)n[nH]1	-0.72	11.4	96.1	97.6	0.9	2.45
Cn1cccc1C1Nc2ccccc2NC2=C1C(=O)CC(C)(C)C2 (stereo unspecified)	-0.15	-4.7	102.3	138.9*	1	0.83
COc1ccc(CCn2c(SCCN3CCCCC3)nc3ccccc3c2=O)cc1OC	/	-6.8	93.0	6.3	1.1	0.46
COc1cccc(-c2nc3ccc([N+](=O)[O-])cc3o2)c1	/	30.6	136.0*	143.9*	0.7	3.36*
O=C(c1ccc(-c2cccc(C(F)(F)F)c2)o1)N1CCOCC1	-0.41	-0.8	117.4	12.6	1	2.1
CCN(CC)CCCN1C(=O)C(=O)/C(=C(/O)c2ccccc2)C1c1cc(OC)ccc1OC (stereo unspecified)	/	-3.2	/	/	1	/
O=C(CSc1ccc2ccccc2n1)c1ccc2c(c1)OCO2	-0.72	-5.0	134.1*	44.2	1.1	1.17
Clc1ccc(-n2ncc3c(NCc4ccccn4)ncnc32)cc1	-0.65[13.5 µM]	-0.4	149.6*	25.7	1	2.64
COc1ccc(-c2noc(-c3ccccc3-c3ccccc3)n2)cc1	-0.97	-4.3	100.9	7.4	1	0.88
Cc1ccc(Cc2cnc(NC(=O)c3ccco3)s2)cc1	-0.92	44.0	116.6	128.0	0.6	7.41*
Cc1cccc(NC(=O)Cn2c(O)c(N=NC(=O)c3ccncc3)c3ccccc32)c1	/	-0.3	86.0	14.0	1	1.32
CCOc1ccccc1-n1c(=S)sc2c(=O)n(-c3ccccc3)c(=S)[nH]c21	/	-1.6	96.7	12.6	1	1.47
O=C(CN1CCN(S(=O)(=O)c2ccccc2F)CC1)Nc1ccccc1C(=O)c1ccccc1	/	-9.8	81.8	78.8	1.1	0.68
NC(N)=N/N=C/c1ccc(OCc2ccc(Cl)cc2)cc1	-2.17	7.2	112.3	111.1	0.9	5.98*
CC(=O)c1ccc2c3c(cccc13)C(=O)N(CCc1ccccc1)C2=O	/	-2.1	132.4*	96.6	1	1.66
COc1ccc(CC(=O)Nc2ccc(-c3noc(-c4cccc(OC)c4)n3)cc2)cc1	0.5	-10.0	90.7	-2.9	1.1	1.23
CCC(=O)N1CCCc2cc(S(=O)(=O)N3CCN(c4ccccn4)CC3)ccc21	-1.18	-4.4	97.2	-12.1	1	0.6
CCOC(=O)c1cnc(SCc2ccc(C)cc2)nc1N	-1.61	-8.4	140.1*	18.4	1.1	2.23
CCOc1cc(/C=N/NC(=O)c2cccs2)cc([N+](=O)[O-])c1O	/	5.0	128.6*	70.4	0.9	0.92
Cc1ccc(-n2nnc(-c3cnc4ccccc4c3)n2)cc1	/	53.5*	106.0	194.0*	0.5	4.5*
CCc1cc(C(=O)Nc2ccccc2)cs1	-0.81	43.1	134.8*	97.5	0.6	3.74*
O=C(NCCc1c[nH]c2ccccc12)[C@@H]1C[C@H]1[C@@H](NP(=O)(c1ccccc1)c1ccccc1)c1ccccc1	0.23	-2.8	98.1	1.5	1	0.73
CC(=O)c1cc(C(=O)N2CCCC(CCC(=O)N(C)CCc3ccccn3)C2)cs1 (stereo unspecified)	/	-4.9	101.6	-1.4	1	1.07
